# Laboratory results as given in ChEMBL document CHEMBL1287651, “Synthesis and in vitro antibacterial activity of fluoroquinolone derivatives containing 3-(N'-alkoxycarbamimidoyl)-4-(alkoxyimino) pyrrolidines” (2010).
# How the values were obtained:
# Assay type in all cases: functional
# Enterococcus faecium [1] = assay: Antibacterial activity against Enterococcus faecium 08-7 after 18 to 24 hrs by twofold serial dilution method
# In short: (§1)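 MIC determined by the standard twofold serial dilution method on agar media, screening against Gram-positive and Gram-negative strains. Levofloxacin and gemifloxacin were run alongside as reference drugs.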
# Klebsiella pneumoniae [2] = assay: Antibacterial activity against Klebsiella pneumoniae 09-23 after 18 to 24 hrs by twofold serial dilution method; in short: as §1
# Staphylococcus aureus [3] = assay: Antibacterial activity against methicillin-resistant Staphylococcus aureus 08-1 after 18 to 24 hrs by twofold serial dilution method
# In short: (§2)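 Standard twofold serial agar dilution method on agar media for MIC determination. Screened against representative Gram-positive and Gram-negative strains. Levofloxacin and GMFX served as control drugs.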
# [4] = system: Staphylococcus epidermidis; assay: Antibacterial activity against methicillin-resistant Staphylococcus epidermidis 09-4 after 18 to 24 hrs by twofold serial dilution method; in short: as §2
# Enterococcus faecalis [5] = assay: Antibacterial activity against Enterococcus faecalis 08-10 after 18 to 24 hrs by twofold serial dilution method; in short: as §1
# Enterococcus faecalis [6] = assay: Antibacterial activity against Enterococcus faecalis 08-12 after 18 to 24 hrs by twofold serial dilution method; in short: as §1
# Streptococcus pneumoniae [7] = assay: Ratio of compound MIC to levofloxacin MIC for Streptococcus pneumoniae
# [8] = system: Staphylococcus epidermidis; assay: Antibacterial activity against methicillin-sensitive Staphylococcus epidermidis 09-3 after 18 to 24 hrs by twofold serial dilution method; in short: as §2
# Streptococcus pneumoniae [9] = assay: Antibacterial activity against Streptococcus pneumoniae 08-4 after 18 to 24 hrs by twofold serial dilution method; in short: as §1
# Klebsiella pneumoniae [10] = assay: Antibacterial activity against Klebsiella pneumoniae 09-21 after 18 to 24 hrs by twofold serial dilution method; in short: as §1
# [11] = system: Staphylococcus epidermidis; assay: Antibacterial activity against methicillin-resistant Staphylococcus epidermidis 09-3 after 18 to 24 hrs by twofold serial dilution method; in short: as §2
# Escherichia coli [12] = assay: Antibacterial activity against Escherichia coli 08-22 after 18 to 24 hrs by twofold serial dilution method; in short: as §1
# Pseudomonas aeruginosa [13] = assay: Antibacterial activity against Pseudomonas aeruginosa 09-33 after 18 to 24 hrs by twofold serial dilution method; in short: as §1
# Escherichia coli [14] = assay: Antibacterial activity against Escherichia coli 08-21 after 18 to 24 hrs by twofold serial dilution method; in short: as §1
# Pseudomonas aeruginosa [15] = assay: Antibacterial activity against Pseudomonas aeruginosa 09-32 after 18 to 24 hrs by twofold serial dilution method; in short: as §1
# Staphylococcus aureus [16] = assay: Antibacterial activity against methicillin-sensitive Staphylococcus aureus 08-2 after 18 to 24 hrs by twofold serial dilution method; in short: as §2
# [17] = system: Staphylococcus epidermidis; assay: Antibacterial activity against methicillin-sensitive Staphylococcus epidermidis 09-6 after 18 to 24 hrs by twofold serial dilution method; in short: as §2
# [18] = system: Staphylococcus epidermidis; assay: Antibacterial activity against methicillin-resistant Staphylococcus epidermidis 09-2 after 18 to 24 hrs by twofold serial dilution method; in short: as §2
# Enterococcus faecium [19] = assay: Antibacterial activity against Enterococcus faecium 08-2 after 18 to 24 hrs by twofold serial dilution method; in short: as §1
# Escherichia coli [20] = assay: Antibacterial activity against Escherichia coli ATCC 25922 after 18 to 24 hrs by twofold serial dilution method; in short: as §1
# Pseudomonas aeruginosa [21] = assay: Antibacterial activity against Pseudomonas aeruginosa ATCC 27853 after 18 to 24 hrs by twofold serial dilution method; in short: as §1
# Streptococcus pneumoniae [22] = assay: Antibacterial activity against Streptococcus pneumoniae 08-2 after 18 to 24 hrs by twofold serial dilution method; in short: as §1
# Pseudomonas aeruginosa [23] = assay: Antibacterial activity against Pseudomonas aeruginosa 09-34 after 18 to 24 hrs by twofold serial dilution method; in short: as §1
# Staphylococcus aureus [24] = assay: Antibacterial activity against Staphylococcus aureus ATCC […] after 18 to 24 hrs by twofold serial dilution method; in short: as §1
# Klebsiella pneumoniae [25] = assay: Antibacterial activity against Klebsiella pneumoniae 09-22 after 18 to 24 hrs by twofold serial dilution method; in short: as §1
# Pseudomonas aeruginosa [26] = assay: Antibacterial activity against Pseudomonas aeruginosa 09-35 after 18 to 24 hrs by twofold serial dilution method; in short: as §1
# Enterococcus faecium [27] = assay: Ratio of compound MIC to levofloxacin MIC for Enterococcus faecium 08-7
# Klebsiella pneumoniae [28] = assay: Ratio of compound MIC to levofloxacin MIC for Klebsiella pneumoniae 09-22
# Klebsiella pneumoniae [29] = assay: Ratio of compound MIC to gemifloxacin MIC for Klebsiella pneumoniae 09-22
# Enterococcus faecium [30] = assay: Ratio of compound MIC to gemifloxacin MIC for Enterococcus faecium 08-7
Compound,MIC (Enterococcus faecium [1]),MIC (Klebsiella pneumoniae [2]),MIC (Staphylococcus aureus [3]),MIC [4],MIC (Enterococcus faecalis [5]),MIC (Enterococcus faecalis [6]),MIC [8],MIC (Streptococcus pneumoniae [9]),MIC (Klebsiella pneumoniae [10]),MIC [11],MIC (Escherichia coli [12]),MIC (Pseudomonas aeruginosa [13]),MIC (Escherichia coli [14]),MIC (Pseudomonas aeruginosa [15]),MIC (Staphylococcus aureus [16]),MIC [17],MIC [18],MIC (Enterococcus faecium [19]),MIC (Escherichia coli [20]),MIC (Pseudomonas aeruginosa [21]),other results
CCO/N=C1\CN(c2c(F)cc3c(=O)c(C(=O)O)cn(CC)c3c2F)CC1/C(N)=N\OC (stereo unspecified),> 128 µg/mL,> 128 µg/mL,0.25 µg/mL,0.125 µg/mL,> 128 µg/mL,> 128 µg/mL,0.125 µg/mL,0.25 µg/mL,> 128 µg/mL,0.25 µg/mL,> 128 µg/mL,> 128 µg/mL,> 128 µg/mL,> 128 µg/mL,8 µg/mL,0.25 µg/mL,8 µg/mL,> 128 µg/mL,> 128 µg/mL,128 µg/mL,Ratio (Streptococcus pneumoniae [7]): 8; MIC (Streptococcus pneumoniae [22]): 0.25 µg/mL; MIC (Pseudomonas aeruginosa [23]): > 128 µg/mL; MIC (Staphylococcus aureus [24]): 1 µg/mL; MIC (Klebsiella pneumoniae [25]): 8 µg/mL; MIC (Pseudomonas aeruginosa [26]): > 128 µg/mL
CCO/N=C(/N)C1CN(c2c(F)cc3c(=O)c(C(=O)O)cn4c3c2OC[C@@H]4C)C/C1=N\OC (stereo partly specified),0.06 µg/mL,> 128 µg/mL,0.06 µg/mL,0.06 µg/mL,128 µg/mL,> 128 µg/mL,0.06 µg/mL,8 µg/mL,> 128 µg/mL,0.06 µg/mL,> 128 µg/mL,> 128 µg/mL,> 128 µg/mL,16 µg/mL,0.125 µg/mL,0.06 µg/mL,0.06 µg/mL,> 128 µg/mL,128 µg/mL,16 µg/mL,Ratio (Enterococcus faecium [27]): 32; Ratio (Klebsiella pneumoniae [28]): 16; Ratio (Klebsiella pneumoniae [29]): 16; MIC (Streptococcus pneumoniae [22]): 8 µg/mL; MIC (Pseudomonas aeruginosa [23]): > 128 µg/mL; MIC (Staphylococcus aureus [24]): 0.125 µg/mL; MIC (Klebsiella pneumoniae [25]): 0.5 µg/mL; Ratio (Enterococcus faecium [30]): 32; MIC (Pseudomonas aeruginosa [26]): 16 µg/mL
CCO/N=C1\CN(c2nc3c(cc2F)c(=O)c(C(=O)O)cn3C2CC2)CC1/C(N)=N\O (stereo unspecified),> 128 µg/mL,> 128 µg/mL,0.25 µg/mL,0.25 µg/mL,> 128 µg/mL,0.25 µg/mL,0.25 µg/mL,0.25 µg/mL,> 128 µg/mL,0.25 µg/mL,> 128 µg/mL,> 128 µg/mL,> 128 µg/mL,> 128 µg/mL,0.25 µg/mL,0.25 µg/mL,0.25 µg/mL,> 128 µg/mL,> 128 µg/mL,> 128 µg/mL,Ratio (Streptococcus pneumoniae [7]): 8; MIC (Streptococcus pneumoniae [22]): 0.25 µg/mL; MIC (Pseudomonas aeruginosa [23]): > 128 µg/mL; MIC (Staphylococcus aureus [24]): 0.25 µg/mL; MIC (Klebsiella pneumoniae [25]): > 128 µg/mL; MIC (Pseudomonas aeruginosa [26]): > 128 µg/mL
CCO/N=C(/N)C1CN(c2c(F)cc3c(=O)c(C(=O)O)cn(CCF)c3c2F)C/C1=N\OC (stereo unspecified),> 128 µg/mL,> 128 µg/mL,0.25 µg/mL,0.25 µg/mL,> 128 µg/mL,> 128 µg/mL,0.5 µg/mL,1 µg/mL,> 128 µg/mL,0.125 µg/mL,> 128 µg/mL,> 128 µg/mL,> 128 µg/mL,> 128 µg/mL,0.25 µg/mL,0.25 µg/mL,0.25 µg/mL,> 128 µg/mL,> 128 µg/mL,> 128 µg/mL,MIC (Streptococcus pneumoniae [22]): 8 µg/mL; MIC (Pseudomonas aeruginosa [23]): > 128 µg/mL; MIC (Staphylococcus aureus [24]): 0.25 µg/mL; MIC (Klebsiella pneumoniae [25]): 2 µg/mL; MIC (Pseudomonas aeruginosa [26]): > 128 µg/mL
